Measurements taken from PMC11975418 (Nature medicine, 2023).

How the values were obtained:
AML trial = type: in vivo, human; settings: for Average highest lactate level during OXPHOS: AML
Method in brief: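 Both trials graded adverse events with NCI CTCAE v4.03. In the AML trial, all patients had close monitoring of lactate, blood pH and electrolytes. Patients with lactate >4 mmol/L, pH <7.30 and symptoms were hospitalised for at least 24 h. Dose-limiting lactic acidosis was lactate >4.0 mmol/L, pH <7.35, low CO2, raised anion gap and/or symptoms, confirmed by arterial sampling.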

Solid Tumor trial = type: in vivo, human; settings: for Average highest lactate level during OXPHOS: Solid Tumors
relapsed/refractory AML = test: AML trial: response by European LeukemiaNet 2017; type: in vivo, human; settings: n=17
Method in brief: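 Relapsed/refractory AML patients were dosed by cohort. Cohorts 1–2 got 0.5 or 1.0 mg on Day 1 and Day 8 of cycle 1, then daily in later cycles. Cohorts 3–4 got induction of 2.0 or 2.5 mg daily on Days 1–7. Maintenance followed at 0.5 mg once weekly (cohort 3) or 1.0 mg thrice weekly (cohort 4).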

advanced solid tumors = test: Solid Tumor trial: response by RECISTv1.1; type: in vivo, human
[1] = Human plasma concentrations of IACS-010759; type: in vivo
Method in brief: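 Patient plasma (50 μL) was extracted with acetonitrile containing diclofenac internal standard, vortexed 10 min and spun 2000 g for 10 min. Extract was diluted 1:1 with water for LC-MS/MS with the column at 40 °C. MRM transitions were m/z 563.1>172.1 for analyte and 295.9>151.2 for standard. The method was validated over 0.05–50.0 ng/mL.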

AML blasts [2] = test: Seahorse oxygen consumption rate of AML blasts from treated patients; type: cell-based, human
Method in brief: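 Fresh heparinised patient blood was mixed with equal-volume EasySep buffer and depleted of CD3/CD19-positive cells with an antibody cocktail. Isolated blasts were counted and used immediately for Seahorse basal and maximal OCR, normalised to cell number, with 2–6 technical replicates. Sampling was pre-dose (C1D1), after one week (C1D7/C1D14) and during extended dosing (C1D15/21/28). A two-sided paired t-test was used.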

AML blasts [3] = test: Ratio of mitochondrial to genomic DNA in AML blasts; type: cell-based, human; settings: pre- vs post-dose Day 16/21/27/28; p=0.04
AML blasts [4] = test: Intracellular metabolites in AML blasts; type: cell-based, human
PDX AML-04030094 model = test: Survival of AML PDX mice; type: in vivo, mouse; settings: 1 mg/kg oral, 5-days on/2-days off, NSG AML PDX mice
[5] = tested on: blasts from the spleen of NSG mice; test: Baseline OCR of blasts from the spleen of NSG mice; type: in vivo, mouse; settings: 0.1 and 0.3 mg/kg, 5-days on/2-days off
Method in brief: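 Female NSG mice received 250 cGy cesium irradiation 24 h before tail-vein injection of 0.5 × 10^5 AML PDX cells. Mice were randomized (n=9/group) to vehicle (0.5% methylcellulose) or 0.1, 0.3, 1 or 5 mg/kg test compound, 5 days on/2 days off. Spleens were taken at euthanasia for baseline OCR of blasts. N=5 biologically independent samples; two-sided unpaired t-test.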

[6] = Plasma lactate in NSG and B6 mice; type: in vivo, mouse; settings: escalating doses
C57BL/6J mice [7] = test: Spontaneous pain; type: in vivo, mouse
C57BL/6J mice [8] = test: Sensorimotor function; type: in vivo, mouse
DRG neurons = test: Mitochondrial function; type: in vivo, mouse
C57BL/6J mice [9] = test: Intraepidermal nerve fiber density in hind paw skin; type: in vivo, mouse; settings: highest dose
Method in brief: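 Male C57BL/6J mice were given vehicle (0.5% methylcellulose) or 1 or 5 mg/kg test compound by oral gavage once daily, 5 days on/2 off, then a further 5 days on. Glabrous hind paw skin was collected 12 days after the final dose. PGP9.5-stained fibres crossing the collagen-stained dermal–epidermal junction were counted by confocal microscopy as IENFs/mm, five random images per mouse. n=12/8/8; one-way ANOVA with Dunnett's; mean ± SE.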

ATF3 = ATF3 expression in DRG; type: in vivo, mouse; settings: 1 or 5 mg/kg
Method in brief: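 Mice received test compound (1 or 5 mg/kg) or vehicle orally, once daily, 5 days on/2 off, then another 5 days. DRG were taken 12 days after the last dose and processed as PFA-fixed, OCT-embedded 14 μm frozen sections. Sections were incubated overnight with anti-ATF3 (1:500) in PBS with 2% donkey serum and 0.1% saponin, then Alexa 594 secondary and DAPI. Imaging was confocal. Positive control was spared-nerve-injury DRG; staining was repeated three times.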

[10] = Plasma IACS-010759 exposure versus venous lactate in AML and Solid Tumor cohorts; type: in vivo, human
mitochondrial complex I = settings: by binding the ND1 subunit at the entrance to the quinone binding channel; cited from earlier work
C57BL/6J mice [11] = test: Mechanical allodynia of hind paws; type: in vivo, mouse; settings: 30 mg/kg ACY-1215 co-administered with 0.3 or 1 mg/kg IACS-010759
C57BL/6J mice [12] = type: in vivo, mouse; settings: 30 mg/kg ACY-1215 co-administered with IACS-010759
[13] = end of the first 7-day QD dosing vs pre-treatment
[14] = blasts from Patient 17 (highest exposure), p<0.01
[15] = 30 mg/kg ACY-1215 co-administered with IACS-010759

SMILES: Cc1nc(-c2nc(-c3ccc(OC(F)(F)F)cc3)no2)nn1Cc1cccc(N2CCC(S(C)(=O)=O)CC2)c1 [IACS-010759]
- recommended phase 2 dose (RP2D) (AML trial; AML and Solid Tumor trials): no RP2D was established
- grade 1–2 TRAE: elevated blood lactate (AML trial; AML trial patients): 35%
- grade 1–2 TRAE: myalgia (AML trial; AML trial patients): 6%
- grade 1–2 TRAE: peripheral neuropathy (AML trial; AML trial patients): 12%
- grade ≥3 TRAE: peripheral neuropathy (AML trial; AML trial patients): 6%
- Average highest lactate level during OXPHOS (AML trial; NP (N=6)): 3.9 mmol/L
- Average highest lactate level during OXPHOS (AML trial; Non-NP (N=11)): 3.0 mmol/L
- patients with grade 1–3 peripheral neuropathy (Solid Tumor trial; Solid Tumor trial): 11 patients
- grade 1–2 TRAE: myalgia (Solid Tumor trial; Solid Tumor trial patients): 30%
- grade 1–2 TRAE: peripheral neuropathy (Solid Tumor trial; Solid Tumor trial patients): 35%
- grade 1–2 TRAE: vomiting (Solid Tumor trial; Solid Tumor trial patients): 30%
- grade ≥3 TRAE: elevated blood lactate (Solid Tumor trial; Solid Tumor trial patients): 9%
- grade ≥3 TRAE: nausea (Solid Tumor trial; Solid Tumor trial patients): 9%
- grade ≥3 TRAE: peripheral neuropathy (Solid Tumor trial; Solid Tumor trial patients): 4%
- painful neuropathy (Solid Tumor trial; Solid Tumor trial patients): not observed
- Average highest lactate level during OXPHOS (Solid Tumor trial; NP (N=11)): 4.5 mmol/L
- Average highest lactate level during OXPHOS (Solid Tumor trial; Non-NP (N=12)): 2.6 mmol/L
- response (European LeukemiaNet 2017) (relapsed/refractory AML): No patient in the AML trial responded
- patients with best response of RECISTv1.1 stable disease (advanced solid tumors): eight
- maintenance of plasma levels of ≥20 nM ([1]; AML and Solid Tumor trials, all dosing schedules): not maintained with any dosing schedule
- terminal half-life ([1]; plasma, patients): approximately 16 hours
- patients with >25% reduction in baseline OCR in blasts (AML blasts [2]; [13]): 6/12
- patients with >25% reduction in maximal OCR in blasts (AML blasts [2]; [13]): 8/12
- patients in whom the decrease in baseline OCR was not maintained (AML blasts [2]; extended dosing, among patients with >25% reduction): 2/6
- ratio between mitochondrial and genomic DNA in blasts (AML blasts [3]): significant increase
- NAD+ levels (AML blasts [4]; blasts from Patient 16): did not affect
- intracellular NMP, NDP and NTP levels (AML blasts [4]; blasts from Patient 16 (weakest exposure)): did not affect levels of NMP, NDP, and NTP
- intracellular NMP and NDP levels (AML blasts [4]; [14]): significantly increased
- intracellular NTP levels (AML blasts [4]; [14]): significantly decreased
- NAD+ levels (AML blasts [4]; blasts from Patient 17, p = 0.03): NAD+ levels significantly decreased
- NAD+ levels (AML blasts [4]; blasts from Patient 19): NAD+ levels significantly increased
- intracellular NTP levels (AML blasts [4]; blasts from Patient 19 (lower exposure), p<0.05): significantly reduced NTP levels
- extension of median survival (PDX AML-04030094 model): 7 days
- modulation of baseline OCR [5]: induced moderate modulation of baseline OCR
- plasma lactate ([6]; C56Bl6 mice): elevated by all doses
- plasma lactate ([6]; NSG mice): only elevated by the 5 mg/kg dose
- spontaneous pain: time in the chamber associated with pain relief (C57BL/6J mice [7]; IACS-010759-treated vs vehicle-treated mice): spent significantly more time in the chamber associated with pain relief
- balance and fine motor function (C57BL/6J mice [8]; beam walk test, vs vehicle-treated mice): significant decrease in balance and fine motor function
- OCR in dorsal root ganglia (DRG neurons; 3–4 hours and 5 weeks after the last dose): dose-dependently inhibited OCR
- intraepidermal nerve fiber density (IENF) in hind paw skin (C57BL/6J mice [9]): reduced intraepidermal nerve fiber density
- expression of ATF3 (ATF3): did not increase
- drug exposure associated with increased probability of elevated lactate ([10]; equivalent of the nM value): > 4.5 ng/mL
- drug exposure associated with increased probability of elevated lactate ([10]; plasma IACS-010759, AML and Solid Tumor cohorts): > 8 nM
- inhibition of mitochondrial complex I (mitochondrial complex I): selectively inhibited mitochondrial complex I

SMILES: O=C(CCCCCCNC(=O)c1cnc(N(c2ccccc2)c2ccccc2)nc1)NO [ACY-1215, reference compound]
- effect on IACS-010759-induced mechanical allodynia (C57BL/6J mice [11]): significantly attenuated
- effect on IACS-010759-induced spontaneous pain (C57BL/6J mice [7]; [15]): prevented
- effect on IACS-010759-induced sensorimotor deficits (C57BL/6J mice [8]; [15]): prevented
- effect on IACS-010759-induced reduction of OCR in the DRG (DRG neurons; [15]): did not prevent
- effect on IACS-010759-induced damage to the myelin of the sciatic nerve (C57BL/6J mice [12]): prevented
